Assay results from different studies.
Compare with care: the assays were run in different laboratories.
FGFR1: Fibroblast growth factor receptor 1 (FGFR1, Homo sapiens, UniProt P11362)

For `CC(C)(C)c1cc(C=C(C#N)C#N)cc(Br)c1O`, the remaining activity was 95.9% (FGFR1; enzyme activity, inhibitor; 0.5 µM).
The remaining binding of `COc1ncccc1-c1cnn2ccc(N3CCN(C(=O)OC(C)C)CC3)nc12` is reported as 88% (FGFR1; binding, competition with immobilised ligand; 1 µM).
With `Nc1ncc(-c2nc(N3CCOCC3)nc(N3CCOCC3)n2)c(C(F)F)n1` the remaining binding was 94% (FGFR1; cell-free assay, competition with immobilised ligand; 10 µM).
For `COCc1c(-c2cc3cc(C)cc(OC)c3s2)c2c(N)ncnn2c1CN1CCNC(=O)C1`, the inhibition was 98% (FGFR1; cell-free assay, competition with immobilised ligand; 1 µM).
With `Cn1cncc1[C@](O)(COc1ccc(C#N)cc1-c1ccc(OC(F)(F)F)cc1)c1ccc(C#N)cc1` the remaining binding was 62% (FGFR1; cell-free assay, competition with immobilised ligand; 1 µM).
`Cn1cc(-c2cc(F)cc(N3CCn4c(cc5c4CCCC5)C3=O)c2CO)cc(Nc2ccc(N3CCN(C4COC4)CC3)cn2)c1=O` gave an inhibition of 9% (FGFR1; enzyme activity, inhibitor; 0.1 µM).
The remaining signal of `O=c1[nH]c2ccccc2n1C1CCN(Cc2ccc(-c3[nH]c4cc5ncnc5cc4nc3-c3ccccc3)cc2)CC1` is reported as 102% (FGFR1; cell-free assay; 0.5 µM).
`Cn1cc(-c2cccc(N3CCc4c(sc5c4CC(C)(C)C5)C3=O)c2CO)cc(Nc2ccncn2)c1=O` has an inhibition of 9% (FGFR1; enzyme activity, inhibitor; 1 µM).
The remaining binding of `N#CC1(c2ccccn2)CCN(Cc2cc(C(=O)O)c(=O)n3ccccc23)CC1` is reported as 98% (FGFR1; cell-free assay, competition with immobilised ligand; 1 µM).
For `C#Cc1n[nH]c2c(-c3cn([C@@H](C)c4ccccc4)c(=O)[nH]c3=O)cc(F)cc12`, the inhibition was 2.9% (FGFR1; enzyme activity, inhibitor; 0.1 µM).
`COc1cc(Nc2ncc(F)c(Nc3ccc4c(n3)NC(=O)C(C)(C)O4)n2)cc(OC)c1OC` gave an inhibition of 100% (FGFR1; binding, competition with immobilised ligand; 10 µM).
The inhibition of `C#Cc1n[nH]c2c(-c3cn([C@@H](C)c4ccccn4)c(=O)[nH]c3=O)cc(F)cc12` is reported as -4.4% (Fibroblast growth factor receptor 1 (FGFR1, Homo sapiens, UniProt P11362, V561M); enzyme activity, inhibitor; 0.1 µM).
For `Cc1nn(C)cc1-c1nc2c(N3CCN(Cc4ccc(Cl)cc4)CC3)c(Cl)cnc2[nH]1`, the remaining binding was 62% (FGFR1; binding, competition with immobilised ligand; 1 µM).
